Measured values: paper PMC5349769 (ACS chemical neuroscience, 2015)

Legend:
DAT = DAT (Rattus norvegicus, UniProt P23977); test: Inhibition of [3H]dopamine reuptake at DAT in rat caudate synaptosomes; format: biochemical; details: for efficacy as inhibitor of reuptake at DAT: dose-response, Figure 1A; for EC50: read-out: EC50, DAT uptake inhibition
NET = NET (Rattus norvegicus, UniProt Q63380); test: Inhibition of [3H]norepinephrine reuptake at NET in rat brain synaptosomes; format: biochemical; details: for efficacy as inhibitor of reuptake at NET: dose-response, Figure 1B
SERT = SERT (Rattus norvegicus, UniProt P31652); test: Inhibition of [3H]serotonin reuptake at SERT in rat brain synaptosomes; format: biochemical; details: 5 nM [3H]serotonin, data not shown
Outline: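 Synaptosomes prepared from rat whole brain minus caudate and cerebellum after CO2 euthanasia. Uptake began by adding tissue suspension to Krebs-phosphate buffer, pH 7.4, containing 0.05 mM pargyline, BSA, ascorbic acid, test compound and 5 nM [3H]serotonin. Unlabeled blockers of competing transporters were included. The assay ended by rapid vacuum filtration through GF/B filters, and retained radioactivity was measured by scintillation counting.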

[1] = system: intracranial self-stimulation (medial forebrain bundle); details: rats; racemate, earlier report ref 15; cited from earlier work
[2] = system: intracranial self-stimulation (medial forebrain bundle); test: Intracranial self-stimulation; format: in vivo, rat; details: rats, i.p.
[3] = ratio of reuptake inhibition potencies

Chain of DAT (P23977 whole entry): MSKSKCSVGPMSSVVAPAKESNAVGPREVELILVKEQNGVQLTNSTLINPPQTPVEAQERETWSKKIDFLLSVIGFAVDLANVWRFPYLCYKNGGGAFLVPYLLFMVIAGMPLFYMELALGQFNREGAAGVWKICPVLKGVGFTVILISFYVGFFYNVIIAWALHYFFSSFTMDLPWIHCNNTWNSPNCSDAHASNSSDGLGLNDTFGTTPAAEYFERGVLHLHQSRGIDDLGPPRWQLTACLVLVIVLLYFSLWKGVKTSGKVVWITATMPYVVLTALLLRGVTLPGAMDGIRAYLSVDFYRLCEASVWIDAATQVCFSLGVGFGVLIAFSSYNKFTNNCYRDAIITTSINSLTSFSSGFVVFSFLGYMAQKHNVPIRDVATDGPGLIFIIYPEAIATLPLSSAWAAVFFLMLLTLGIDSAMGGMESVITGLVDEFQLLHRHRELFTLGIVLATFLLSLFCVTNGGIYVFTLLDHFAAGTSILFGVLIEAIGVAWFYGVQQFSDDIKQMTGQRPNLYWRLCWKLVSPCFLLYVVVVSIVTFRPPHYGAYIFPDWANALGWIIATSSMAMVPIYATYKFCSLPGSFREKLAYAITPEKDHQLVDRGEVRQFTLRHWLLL
Chain of NET (Q63380 1-617): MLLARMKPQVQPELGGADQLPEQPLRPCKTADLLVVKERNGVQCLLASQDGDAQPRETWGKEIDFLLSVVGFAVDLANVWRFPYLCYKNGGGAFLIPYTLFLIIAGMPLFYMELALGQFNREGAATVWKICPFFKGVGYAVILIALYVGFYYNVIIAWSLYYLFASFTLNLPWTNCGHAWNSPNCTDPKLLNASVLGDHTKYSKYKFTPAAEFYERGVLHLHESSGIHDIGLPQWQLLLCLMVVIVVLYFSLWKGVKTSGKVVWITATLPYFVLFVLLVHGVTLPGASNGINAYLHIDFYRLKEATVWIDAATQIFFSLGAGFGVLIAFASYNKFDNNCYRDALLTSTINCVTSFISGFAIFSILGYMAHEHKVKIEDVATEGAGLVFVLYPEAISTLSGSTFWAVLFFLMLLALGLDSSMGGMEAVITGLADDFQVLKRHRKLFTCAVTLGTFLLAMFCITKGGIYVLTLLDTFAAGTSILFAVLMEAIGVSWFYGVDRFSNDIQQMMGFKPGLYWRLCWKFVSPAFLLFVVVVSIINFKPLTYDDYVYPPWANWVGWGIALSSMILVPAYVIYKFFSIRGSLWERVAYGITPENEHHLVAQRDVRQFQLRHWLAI
Chain of SERT (P31652 whole entry): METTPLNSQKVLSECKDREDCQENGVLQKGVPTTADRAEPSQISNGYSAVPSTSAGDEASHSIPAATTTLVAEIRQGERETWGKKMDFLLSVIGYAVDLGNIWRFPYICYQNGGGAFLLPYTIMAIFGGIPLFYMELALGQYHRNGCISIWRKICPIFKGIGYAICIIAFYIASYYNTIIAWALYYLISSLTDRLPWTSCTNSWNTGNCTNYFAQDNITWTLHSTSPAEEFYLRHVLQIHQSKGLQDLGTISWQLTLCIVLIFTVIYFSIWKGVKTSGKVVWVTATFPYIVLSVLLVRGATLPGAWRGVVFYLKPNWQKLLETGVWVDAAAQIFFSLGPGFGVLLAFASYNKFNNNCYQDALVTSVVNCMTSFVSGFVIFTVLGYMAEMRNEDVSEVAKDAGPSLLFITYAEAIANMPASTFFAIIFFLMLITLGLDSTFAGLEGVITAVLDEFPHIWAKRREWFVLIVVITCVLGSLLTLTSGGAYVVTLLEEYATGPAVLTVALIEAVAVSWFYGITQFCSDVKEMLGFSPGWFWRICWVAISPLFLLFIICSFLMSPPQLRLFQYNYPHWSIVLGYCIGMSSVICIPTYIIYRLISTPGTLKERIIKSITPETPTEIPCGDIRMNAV

| Compound | efficacy as inhibitor of reuptake at DAT (DAT) | EC50 (DAT) [nM] | efficacy as inhibitor of reuptake at NET (NET) | concentration up to which reuptake of [3H]serotonin at SERT was not inhibited (SERT) [µM] | doses producing significant facilitation of ICSS [1] [mg/kg] | fold more potent as reuptake inhibitor than R(−)MDPV at DAT (DAT; [3]) | fold more potent than cocaine at DAT (DAT; [3]) [fold] | potency relative to the racemate at DAT (DAT; reuptake inhibition) | fold more potent as reuptake inhibitor than R(−)MDPV at NET (NET; [3]) [fold] | fold more potent than cocaine at NET (NET; [3]) [fold] | potency relative to the racemate at NET (NET; reuptake inhibition) | effect on ICSS relative to vehicle, posthoc analysis ([2]; doses of 0.32 and 1.0 mg/kg, one-way ANOVA, Dunnett's posthoc) | effect on ICSS frequency–rate curve (%MCR) ([2]; S(+)MDPV 0.32 mg/kg, R(−)MDPV 3.2 mg/kg, Figure 2B,C) | dose without effect on ICSS relative to the lowest effective dose of S(+)MDPV ([2]; up to 10 mg/kg) [fold] |
| --- | --- | --- | --- | --- | --- | --- | --- | --- | --- | --- | --- | --- | --- | --- |
| CCCC(C(=O)c1ccc2c(c1)OCO2)N1CCCC1 (racemic) [(±)MDPV (3), methylenedioxypyrovalerone] | fully efficacious | 4.85 | fully efficacious | > 10 | ≥ 0.32 |  |  |  |  |  |  |  |  |  |
| CCC[C@@H](C(=O)c1ccc2c(c1)OCO2)N1CCCC1.Cl [S(+)MDPV (3S), S(+)-Methylendioxypyrovalerone Hydrochloride] | fully efficacious | 2.13 | fully efficacious |  |  | approximately 200 fold | 100 | approximately twice as potent | ~80 | 40 | approximately twice as potent | significantly facilitated ICSS | leftward shift in the ICSS frequency–rate curve |  |
| CCC[C@H](C(=O)c1ccc2c(c1)OCO2)N1CCCC1.Cl [R(−)MDPV (3R), R(−)-Methylendioxypyrovalerone Hydrochloride] |  | 383 |  |  |  |  |  |  |  |  |  |  |  | > 100 |
